# Wee1 degr inh – human Wee1 degradation inhibition, primary screen. P30291. 1.2% of 220,000 active. reporter increase, % at 5 µM. HeLa Luc-Wee1K328M stability, luciferase luminescence; 100% = proteasome inhibitor MG132 effect;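 active = activation above the mean of all tested compounds plus 3 SD, set per screening run, cut at about 8.8% in these data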;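 note: cells exposed to compound for 20 h before luminescence read; 0% = DMSO alone and 100% = MG132 at 30 µM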
# RBBP9 inhibitor – inhibitors of human serine hydrolase RBBP9. O75884. recombinant RBBP9, FP-Rh probe fluorescence polarization. inhibition, % at 7.94 µM. 0.2% of 220,000 active. AID 1515;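 active = inhibition above the campaign mean of all tested compounds plus 3 SD, cut at about 14% in these data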;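 note: plate controls were DMSO wells with RBBP9 for no effect and wells lacking RBBP9 protein for full effect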
#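 Test system: recombinant human RBBP9; Timing: 30 min then 45 min, 25 °C; Detection: fluorescence polarization; Control set: RBBP9 with DMSO as uninhibited control, no-protein wells as full inhibition; Compound dosing: one concentration, 7.94 µM nominal, 0.794% DMSO; Probe or stimulus: FP-Rh activity-based probe, 375 nM before mixing.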
# PfM18AAP inh-1 – PfM18AAP enzyme inhibition. recombinant PfM18AAP, H-Glu-NHMec fluorogenic cleavage. inhibition, % at 7.35 µM. 1.2% of 290,000 active. AID 1822;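 active = inhibition above the campaign mean inhibition over all tested compounds plus 3 SD, cut at about 28% in these data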;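 note: 0% = plate median of test compound wells and 100% = 2 mM ZnCl2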
# p97 inhibitor – human p97 ATPase inhibition; P55072; recombinant p97 ATPase, Kinase-Glo ATP luminescence, 3 h; inhibition, % at 8 µM; 0.42% of 220,000 active; in the data active = inhibition above about 15%;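 note: 0% = DMSO vehicle and 100% = wells lacking enzyme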
# Target sequence (P55072 whole entry, looked up): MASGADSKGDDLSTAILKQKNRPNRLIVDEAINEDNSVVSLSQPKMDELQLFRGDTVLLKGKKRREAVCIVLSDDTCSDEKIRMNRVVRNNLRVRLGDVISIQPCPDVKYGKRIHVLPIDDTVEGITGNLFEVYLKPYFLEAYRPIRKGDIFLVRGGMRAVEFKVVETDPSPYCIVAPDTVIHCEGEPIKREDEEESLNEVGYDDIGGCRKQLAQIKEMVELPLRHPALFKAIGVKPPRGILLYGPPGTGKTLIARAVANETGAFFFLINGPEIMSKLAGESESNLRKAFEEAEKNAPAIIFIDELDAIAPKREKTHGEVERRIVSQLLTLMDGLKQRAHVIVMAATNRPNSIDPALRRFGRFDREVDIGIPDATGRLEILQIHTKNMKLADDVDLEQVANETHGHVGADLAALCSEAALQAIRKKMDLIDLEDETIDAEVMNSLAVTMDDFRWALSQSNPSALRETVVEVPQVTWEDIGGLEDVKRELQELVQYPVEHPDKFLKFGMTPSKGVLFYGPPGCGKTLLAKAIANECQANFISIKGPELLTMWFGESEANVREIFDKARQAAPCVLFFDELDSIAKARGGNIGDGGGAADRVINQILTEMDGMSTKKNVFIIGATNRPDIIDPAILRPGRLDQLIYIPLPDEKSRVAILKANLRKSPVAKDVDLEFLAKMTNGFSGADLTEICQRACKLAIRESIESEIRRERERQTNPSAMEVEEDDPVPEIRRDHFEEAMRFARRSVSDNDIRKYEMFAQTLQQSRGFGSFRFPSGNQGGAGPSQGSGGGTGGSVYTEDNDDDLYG
# L929 necroptosis – blocks zVAD induced death of L929 cells; 0.38% of 220,000 active; AID 1377; L929 zVAD necroptosis rescue, ATP luminescence, 24 h; with zVAD 60 µM; viability rescue, % at 10 µM;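 active = activation, scaled between plate controls, above about 75%, limit read from the data; inactive = activation under that limit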;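 note: 0% = zVAD with DMSO and 100% = DMSO alone without zVAD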
# TNF death inh – inhibitors of TNF-alpha induced necroptosis in Jurkat FADD-/- cells. 0.068% of 220,000 active. Jurkat FADD-/- TNF necroptosis rescue, ATP luminescence, 24 h; 0 = TNF only, 100 = no-TNF cells. activation (protection from cell death), % at 10 µM;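 active = activation, meaning protection from cell death, of at least 50% relative to plate controls; inactive = activation below 50%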;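 note: necroptosis triggered by 40 ng/mL TNF-alpha added together with compound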
# PfM18AAP inh-2 – PfM18AAP inhibition, confirmation | shares compounds with PfM18AAP inh-1 | recombinant PfM18AAP, H-Glu-NHMec fluorogenic cleavage | inhibition, % at 7.35 µM | 28% of 2,400 active | AID 2170;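 active = mean inhibition over replicate wells above the hit cutoff set for the earlier primary screen, cut at about 29% in these data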;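 note: 0% = median of test compound wells and 100% = 2 mM ZnCl2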
# CTSL1 counter – Cathepsin L (human) inhibition, confirmation; shares compounds with PfM18AAP inh-1; purified cathepsin L1, Z-Leu-Arg-MCA fluorescence; inhibition, % at 5.96 µM; 2,400 tested, under 10 active;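 active = average inhibition across replicates above the hit cutoff set in the earlier primary screen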;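 note: 0% = median of test compound wells and 100% = Z-Phe-Ala-diazomethylketone 1 µM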
# * hit, by the source's call; . = no result shown. Hits are enriched below; roughly 2.7% of the tested compounds scored in any of these assays.
SMILES,Wee1 degr inh,RBBP9 inhibitor,PfM18AAP inh-1,p97 inhibitor,L929 necroptosis,TNF death inh,PfM18AAP inh-2,CTSL1 counter
CNC(=S)NNC(=O)c1ccc2c(c1)OCO2,2,-4,35*,2,0,-1,22,-1
CCOC(=O)C1(Cc2ccccc2)CCCN(C(=O)c2ccc(-n3ccnc3)cc2)C1 (centres undefined),.,.,-6,.,.,.,.,.
Cc1cc(C)nc(NNC(=O)c2ccccc2O)n1,-2,-2,43*,4,1,1,24,-8
O=C(Nn1cnnc1)c1ccc(Cl)c([N+](=O)[O-])c1,-1,-1,44*,4,2,4,44*,-4
CCCC[n+]1c(C)sc2ccc(C)cc21,-2,-6,7,2,0,-2,.,.
Cn1c(=O)n(Cc2ccccc2Cl)c(=O)c2c1[nH]c(=S)n2C,.,.,36*,.,.,.,-14,-5
CC(C)(C)C(=O)C(Oc1cccc2nonc12)n1cncn1 (centres undefined),0,-5,50*,-2,0,0,-34,0
CCN(CCCNC(=O)C1CCN(S(=O)(=O)c2c(C)[nH]c(=O)[nH]c2=O)CC1)c1cccc(C)c1,4,-1,32*,-3,0,0,-23,-2
CCOC(=O)c1c(NC(=O)CSc2n[nH]c(CNc3ccccc3)n2)sc(C)c1C,3,0,1,-2,-1,-1,.,.
O=C(O)Cc1sc(Nc2ccc(Cl)cc2)nc1-c1cccs1,2,-28,33*,-5,-1,-1,-30,1
CCn1c(C)nc2cc(C(=O)NNC(=S)Nc3ccc(C)cc3)ccc21,0,-8,40*,-2,-1,-2,-52,-1
CN(C)c1ccc(C(=S)NC2CCCCC2)cc1,10*,-3,33*,1,38,0,5,2
COc1ccc(NC(=O)C2CCN(S(=O)(=O)c3cccnc3)CC2)cc1Cl,0,-6,1,6,.,0,.,.
O=S(=O)(c1ccc(Oc2ccccc2)cc1)N1CCOCC1,0,-6,4,-2,0,0,.,.
COc1ccc(N2C(=O)/C(=C/N(C)C)NC2=S)cc1,-2,-5,80*,-1,0,1,69*,6
CCOc1ccccc1N(CC(=O)NCC1CCCO1)C(=O)CCC(=O)Nc1nccs1 (centres undefined),.,.,3,.,.,.,.,.
NC(=O)[C@H](Cc1cc2ccccc2s1)NC(=O)[C@@H]1CC2(CC(c3cccc(NC(=O)[C@@H]4CCC(=O)N4)c3)=NO2)CN1C(=O)c1ccccc1 (some centres undefined),-4,-9,3,3,1,-1,.,.
Oc1c(Br)cc(/C=N/Nc2ccc(Cl)nn2)cc1Br,.,.,34*,.,.,.,-18,0
NS(=O)(=O)c1ccc(N/N=C/c2cn(-c3ccccc3)nc2-c2cccs2)cc1,0,-2,26,7,61,4,.,.
Cc1cccc(NC(=S)NCC(c2cccnc2)N(C)C)c1C (centres undefined),0,-9,2,3,0,1,.,.
Cc1ccc(NC(=O)COc2ccc(C3SCCS3)cc2)cc1,1,-5,-1,2,0,3,.,.
Cc1ccc(-n2ncc3c2CC(C)(C)CC3NC(=O)CCc2cccnc2)cc1 (centres undefined),.,.,1,.,.,.,.,.
COc1ccc(O)c(C(=O)CC(=O)c2ccc(F)cc2)c1,-5,-7,-2,-3,3,-10,.,.
c1ccc2c(c1)N1CCCN=C1N2CCN1CCCCC1,-3,-5,-15,-2,-1,1,.,.
COc1ccc(C2C(C(C)=O)=C(O)C(=O)N2c2nc3ccccc3s2)cc1OC (centres undefined),0,-2,34*,2,0,1,-26,2
Cc1ccc(-n2nc3c(=O)n(CCCC(=O)NCC(C)c4ccccc4)nc(C)c3c2C)cc1 (centres undefined),.,.,-10,.,.,.,.,.
Cc1nnc(N/N=C/c2cc([N+](=O)[O-])c(N3CCC(C)CC3)cc2N2CCC(C)CC2)n1N,1,4,50*,1,1,-6,-30,-1
